Measurements: PMC8752533 (European Journal of Drug Metabolism and Pharmacokinetics, 2021)
“And” between values parts separate entries of the source, which are not always exact repeats. Equal values may be shown once. Read-outs that look alike come from different tables or passages of the source.

Experiments:
[1] = Phase I DDI study with rifampicin: safety and tolerability; format: in vivo, human (healthy male volunteers); settings: for Participants with any AE: 16 participants per treatment
[2] = doses up to 75 mg in healthy volunteers; cited from earlier work
CYP3A = test: BI 425809 metabolism by human hepatocytes; format: in vitro ADME; settings: erythromycin 30 µM, all BI 425809 concentrations evaluated
[3] = test system: cerebrospinal fluid glycine levels; settings: multiple oral administrations, doses as low as 10 mg, dose-dependent; cited from earlier work
human liver microsomes = test: Turnover of BI 425809 in human liver microsomes; format: in vitro ADME; settings: BI 425809 0.2, 2, 10 μM; up to 60 min
CYP3A5 = CYP3A5 (Homo sapiens, UniProt P20815); test: Metabolism of BI 425809 by recombinant CYP isoforms; format: in vitro ADME
Sequence of CYP3A5 (P20815 whole entry, canonical isoform): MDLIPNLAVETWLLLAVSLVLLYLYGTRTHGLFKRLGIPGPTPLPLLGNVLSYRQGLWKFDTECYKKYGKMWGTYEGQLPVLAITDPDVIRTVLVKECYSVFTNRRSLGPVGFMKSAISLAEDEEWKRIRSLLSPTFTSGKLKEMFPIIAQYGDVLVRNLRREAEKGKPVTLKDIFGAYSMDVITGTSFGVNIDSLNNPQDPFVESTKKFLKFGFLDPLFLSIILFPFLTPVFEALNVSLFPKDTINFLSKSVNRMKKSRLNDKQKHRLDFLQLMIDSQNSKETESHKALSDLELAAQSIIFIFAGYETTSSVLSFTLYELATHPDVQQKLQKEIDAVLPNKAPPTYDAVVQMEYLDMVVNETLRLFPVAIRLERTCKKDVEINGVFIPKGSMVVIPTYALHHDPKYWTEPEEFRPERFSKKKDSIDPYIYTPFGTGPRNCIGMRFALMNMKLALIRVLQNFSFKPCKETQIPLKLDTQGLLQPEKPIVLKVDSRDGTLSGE

[4] = Phase I DDI study with rifampicin: plasma pharmacokinetics of BI 425809; format: in vivo, human (healthy male volunteers); settings: for AUC(0-inf): AUC0-∞
[5] = Phase I DDI study with itraconazole: safety and tolerability; format: in vivo, human (healthy male volunteers); settings: for Treatment-related AEs / Participants with any AE / Gastrointestinal disorders / General disorders and administration site conditions / Infections and infestations / Musculoskeletal and connective tissue disorders / Nervous system disorders / Vascular disorders: DDI + itraconazole study; for Participants with any AE: 16 participants per treatment; for Gastrointestinal disorders / General disorders and administration site conditions / Infections and infestations / Musculoskeletal and connective tissue disorders / Nervous system disorders / Vascular disorders: system organ class
Outline: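 Healthy males aged 18–50, BMI 18.5–29.9, received a single oral 25 mg test compound dose alone in period 1. In period 2 the same dose was given on day 4 of oral itraconazole, 200 mg QD on days 2–10. Washout was ≥16 days. Dosing followed a standardised breakfast, with 240 ml water. Safety was scored as frequency n (%) of AEs by system organ class, including physical exam findings, alongside labs, vital signs and 12-lead ECG.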

CYP3A4 [6] = target: CYP3A4 (Homo sapiens, UniProt P08684); format: in vitro ADME; settings: rCYP3A4, NADPH, up to 60 min
Sequence of CYP3A4 (Homo sapiens, UniProt P08684) (P08684 whole entry): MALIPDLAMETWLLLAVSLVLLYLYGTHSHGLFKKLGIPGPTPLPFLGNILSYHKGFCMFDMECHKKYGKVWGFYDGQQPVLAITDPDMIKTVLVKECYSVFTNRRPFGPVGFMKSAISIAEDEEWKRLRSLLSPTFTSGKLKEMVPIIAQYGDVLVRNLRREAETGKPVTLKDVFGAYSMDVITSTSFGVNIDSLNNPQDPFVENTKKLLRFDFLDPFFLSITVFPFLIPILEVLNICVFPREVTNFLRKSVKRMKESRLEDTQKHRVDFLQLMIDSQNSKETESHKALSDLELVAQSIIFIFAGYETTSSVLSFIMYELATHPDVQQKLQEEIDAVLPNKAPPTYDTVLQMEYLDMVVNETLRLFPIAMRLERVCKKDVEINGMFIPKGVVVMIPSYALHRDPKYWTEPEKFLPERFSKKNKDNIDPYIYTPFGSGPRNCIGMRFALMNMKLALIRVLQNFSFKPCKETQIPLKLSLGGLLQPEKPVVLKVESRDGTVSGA

[7] = Analyte stability in human plasma samples containing tripotassium EDTA; format: physicochemical; settings: human plasma with tripotassium EDTA, -20 °C
[8] = Phase I DDI study with itraconazole: plasma pharmacokinetics of BI 425809; format: in vivo, human (healthy male volunteers); settings: for AUC(0-inf): AUC0-∞
CYP3A4 [9] = settings: human liver microsomes; CYP3A4 inhibitor ketoconazole
[10] = DDI + rifampicin study, system organ class
[11] = BI 425809 + rifampicin relative to BI 425809 alone
[12] = male, human, plasma, oral, 25 mg
[13] = male, human, plasma, oral, 25 mg, gMean, BI 425809 25 mg alone, N = 16
[14] = BI 425809 + itraconazole relative to BI 425809 alone

Compound: C[C@@H](Oc1ccc(S(C)(=O)=O)cc1C(=O)N1C[C@@H]2C[C@]2(c2cc(C(F)(F)F)on2)C1)C(F)(F)F [BI 425809]
- Participants with Severe AE ([1]; DDI + rifampicin study): 0 (0) n (%)
- Treatment-related AEs ([1]; DDI + rifampicin study): 0 (0) n (%)
- Participants with any AE ([1]; DDI + rifampicin study): 2 (12.5) n (%)
- Gastrointestinal disorders [1, 10]: 0 n (%)
- General disorders and administration site conditions [1, 10]: 0 n (%)
- Nervous system disorders [1, 10]: 1 (6.3) n (%)
- Renal and urinary disorders [1, 10]: 0 n (%)
- Respiratory, thoracic and mediastinal disorders [1, 10]: 1 (6.3) n (%)
- Skin and subcutaneous tissue disorders [1, 10]: 0 n (%)
- participants who reported ≥ 1 AE ([1]; DDI with rifampicin): 12.5%
- tolerability [2]: generally well tolerated
- inhibition of depletion of BI 425809 by erythromycin (CYP3A): 92.1–100% and > 90%
- mean increase in cerebrospinal fluid glycine levels [3]: 50%
- turnover of BI 425809 in human liver microsomes (human liver microsomes): No detectable turnover
- % In vitro CYP contribution, Depletion (CYP3A5; CYP3A5, depletion of BI 425809): ~4%
- depletion of BI 425809 (CYP3A5; rCYP3A5, NADPH, up to 60 min): > 15%
- CL/F, gMean ([4]; BI 425809 25 mg alone, N = 16): 94.6 mL/min
- AUC0-168, adjusted gMean ratio T/R (90% CI) [4, 11]: 10.3% and 10.3 (9.3‒11.3) %
- AUC0-∞, adjusted gMean ratio T/R (90% CI) [4, 11]: 9.8 (8.8–11.0) %
- Cmax, adjusted gMean ratio T/R (90% CI) [4, 11]: 37.4% and 37.4 (33.0‒43.5) %
- AUC0-∞, adjusted gMean ([4]; BI 425809 alone (R), inferential analysis): 8.596 µM·h
- AUC0-168 ratio ([4]; BI 425809 co-administered with rifampicin relative to BI 425809 alone): 0.10
- AUC(0-t) [4, 12]: 8.22 µM·h
- half-life [4, 12]: 2000 min
- AUC(0-inf) [4, 13]: 8.6 µM·h
- AUC(0-inf) ([4]; male, human, plasma, oral, adjusted gMean, BI 425809 + rifampicin (T), inferential analysis): 0.846 µM·h
- AUC(0-inf) ([4]; male, human, plasma, oral, gMean, BI 425809 25 mg + rifampicin, N = 15): 0.837 µM·h
- AUC(0-t) ([4]; male, human, plasma, po, 25 mg): 8.22 µM·h
- Cmax ([4]; read-out: Cmax, adjusted gMean, BI 425809 alone (R), inferential analysis): 218 nM
- Cmax ([4]; read-out: Cmax, gMean, BI 425809 25 mg alone, N = 16): 218 nM
- Treatment-related AEs [5]: 0 (0) n (%)
- Participants with any AE [5]: 6 (37.5) n (%)
- Gastrointestinal disorders [5]: 0 n (%)
- General disorders and administration site conditions [5]: 1 (6.3) n (%)
- Infections and infestations [5]: 3 (18.8) n (%)
- Musculoskeletal and connective tissue disorders [5]: 1 (6.3) n (%)
- Nervous system disorders [5]: 1 (6.3) n (%)
- Vascular disorders [5]: 1 (6.3) n (%)
- participants who reported ≥ 1 AE ([5]; DDI with itraconazole): 37.5%
- tolerability ([5]; both DDI studies (itraconazole and rifampicin), 25 mg single oral dose): well tolerated
- depletion of BI 425809 (CYP3A4 [6]): > 15%
- period of demonstrated analyte stability [7]: 381 days
- CL/F, gMean ([8]; BI 425809 25 mg + itraconazole, N = 15): 12.4 mL/min
- CL/F, gMean ([8]; BI 425809 25 mg alone, N = 16): 73.3 mL/min
- t1/2, gMean ([8]; BI 425809 25 mg alone, N = 16): 45.5 h
- AUC0-167, adjusted gMean ratio T/R (90% CI) [8, 14]: 265.3% and 265.3 (240.9‒292.2) %
- AUC0-∞, adjusted gMean ratio T/R (90% CI) [8, 14]: 597.0% and 597.0 (514.2‒693.0) %
- Cmax, adjusted gMean ratio T/R (90% CI) [8, 14]: 116.1% and 116.1 (108.0‒124.7) %
- extrapolated area of AUC0-∞ ([8]; BI 425809 under itraconazole treatment): 56%
- AUC(0-t) [8, 12]: 10.2 µM·h
- Cmax [8, 12]: 316 nM
- AUC(0-inf) ([8]; male, human, plasma, oral, 25 mg, adjusted gMean, BI 425809 alone (R), inferential analysis): 11.1 µM·h
- AUC(0-inf) [8, 13]: 11.1 µM·h
- AUC(0-inf) ([8]; male, human, plasma, oral, adjusted gMean, BI 425809 + itraconazole (T), inferential analysis): 66.2 µM·h
- AUC(0-inf) ([8]; male, human, plasma, oral, gMean, BI 425809 25 mg + itraconazole, N = 15): 65.3 µM·h
- AUC(0-t) ([8]; male, human, plasma, po, 25 mg): 10.2 µM·h
- Cmax ([8]; read-out: Cmax, adjusted gMean, BI 425809 + itraconazole (T), inferential analysis): 367 nM
- increase in Cmax ([8]; with itraconazole versus alone): ~16%

Compound: CCC(C)n1ncn(-c2ccc(N3CCN(c4ccc(OCC5COC(Cn6cncn6)(c6ccc(Cl)cc6Cl)O5)cc4)CC3)cc2)c1=O (stereo not shown) [Itraconazole, itraconazole, reference compound]
- Treatment-related AEs [5]: 1 (6.3) n (%)
- Participants with any AE [5]: 4 (25.0) n (%)
- Gastrointestinal disorders [5]: 1 (6.3) n (%)
- General disorders and administration site conditions [5]: 0 n (%)
- Infections and infestations [5]: 2 (12.5) n (%)
- Musculoskeletal and connective tissue disorders [5]: 1 (6.3) n (%)
- Nervous system disorders [5]: 0 n (%)
- Vascular disorders [5]: 0 n (%)
- participants who reported ≥ 1 AE ([5]; DDI with itraconazole): 25%
- participants with AE considered as drug-related by the investigator ([5]; DDI with itraconazole): 6.3%

Compound: CO[C@H]1/C=C/O[C@@]2(C)Oc3c(C)c(O)c4c(O)c(c(/C=N/N5CCN(C)CC5)c(O)c4c3C2=O)NC(=O)/C(C)=C\C=C\[C@H](C)[C@H](O)[C@@H](C)[C@@H](O)[C@@H](C)[C@H](OC(C)=O)[C@@H]1C [Rifampicin, rifampicin, reference compound]
- Participants with Severe AE ([1]; DDI + rifampicin study): 0 (0) n (%)
- Treatment-related AEs ([1]; DDI + rifampicin study): 16 (100) n (%)
- Participants with any AE ([1]; DDI + rifampicin study): 16 (100) n (%)
- Gastrointestinal disorders [1, 10]: 0 n (%)
- General disorders and administration site conditions [1, 10]: 1 (6.3) n (%)
- Renal and urinary disorders [1, 10]: 16 (100) n (%)
- Respiratory, thoracic and mediastinal disorders [1, 10]: 0 n (%)
- Skin and subcutaneous tissue disorders [1, 10]: 1 (6.3) n (%)
- participants who reported ≥ 1 AE ([1]; DDI with rifampicin): 100%
- participants with AE considered as drug-related by the investigator ([1]; DDI with rifampicin): 100%

Compound: CC(=O)N1CCN(c2ccc(OCC3COC(Cn4ccnc4)(c4ccc(Cl)cc4Cl)O3)cc2)CC1 (stereo not shown) [ketoconazole]
- inhibition of formation of BI 425809 metabolites M530 and M544 (CYP3A4 [9]): completely inhibited
